These results are taken from ChEMBL document CHEMBL3745686 (Eur J Med Chem, 2016).

In data set [1] the target is T1, P2X purinoceptor 1 (Homo sapiens) (UniProt P51575).
T1 sequence (whole entry): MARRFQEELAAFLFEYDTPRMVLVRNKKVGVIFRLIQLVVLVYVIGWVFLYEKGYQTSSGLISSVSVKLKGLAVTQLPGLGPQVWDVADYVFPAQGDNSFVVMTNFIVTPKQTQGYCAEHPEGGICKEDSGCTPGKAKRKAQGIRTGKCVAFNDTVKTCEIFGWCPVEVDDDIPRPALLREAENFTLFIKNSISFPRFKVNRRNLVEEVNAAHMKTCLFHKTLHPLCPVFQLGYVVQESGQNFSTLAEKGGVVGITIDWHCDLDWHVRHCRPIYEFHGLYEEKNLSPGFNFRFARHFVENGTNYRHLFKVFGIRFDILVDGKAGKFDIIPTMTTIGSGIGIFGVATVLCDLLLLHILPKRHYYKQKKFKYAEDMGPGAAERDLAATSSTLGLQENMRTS
In words: Agonist activity at human platelet P2X1 receptor assessed as increase in cytosolic calcium level at 1 uM by […] staining based flow cytometric analysis relative to beta,gamma-CH2-ATP. The procedure, abridged:
(§1)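 Stimulus was extracellular Ca2+ uptake on 1 μM test compound (P2X1, scaled to 20 μM β,γ-CH2-ATP as 100%, selective P2Y1 inhibitor control), or 3 μM ADP (P2Y1 antagonism; omitted for agonism).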
In general terms: Flow cytometry measures light scatter and fluorescence of single cells or particles in a stream.

The target in data set [2] is T2, P2Y purinoceptor 1 (Homo sapiens, UniProt P47900). In words: Antagonist activity at human platelet P2Y1 receptor assessed as inhibition of ADP-induced increase in cytosolic calcium level by FLUO-4 staining based flow cytometric analysis. In kind it is functional. In outline:
as §1

For data set [3], the system named is Platelet. In words: Anti-aggregatory activity in human platelet rich plasma assessed as inhibition of ADP-induced platelet shape change. In kind it is functional, cell-free.
Data set [4] addresses T2, P2Y purinoceptor 1. In words: Agonist activity at human platelet P2Y1 receptor assessed as increase in cytosolic calcium level by FLUO-4 staining based flow cytometric analysis. In kind it is functional. In outline: as §1
The target in data set [5] is T3, P2Y purinoceptor 12 (Homo sapiens, UniProt Q9H244). As to the kind of experiment: Agonist activity at human platelet P2Y12 receptor assessed as decrease in intra-platelet phosphorylated VASP by flow cytometric analysis.
The target of data set [6] is T3, P2Y purinoceptor 12. In words: Antagonist activity at human platelet P2Y12 receptor assessed as inhibition of ADP-mediated decrease in intra-platelet phosphorylated VASP by flow cytometric analysis.
A short description of data set [7]: Anti-aggregatory activity in human platelet rich plasma assessed as inhibition of ADP-induced platelet aggregation by optical aggregometry. It is filed as functional, cell-free.
Data set [8] concerns Plasma. As to the kind of experiment: Metabolic stability in rat plasma assessed as first order elimination rate constant at 50 uM measured at 1 to 4 hrs. In kind it is ADME, cell-free.
In data set [9] the test system is Plasma. As to the kind of experiment: Metabolic stability in human plasma assessed as first order elimination rate constant at 50 uM measured at 1 to 4 hrs. It is filed as ADME, cell-free.
Data set [10] relates to Plasma. In words: Half life in rat plasma at 50 uM measured at 1 to 4 hrs. It is filed as ADME, cell-free.
Data set [11] relates to Plasma. In words: Half life in human plasma at 50 uM measured at 1 to 4 hrs. In kind it is ADME, cell-free.

Calls of active or inactive are those of the source. The calls are words filed in the database; no cut-off is given here.

T2 sequence (P47900 whole entry): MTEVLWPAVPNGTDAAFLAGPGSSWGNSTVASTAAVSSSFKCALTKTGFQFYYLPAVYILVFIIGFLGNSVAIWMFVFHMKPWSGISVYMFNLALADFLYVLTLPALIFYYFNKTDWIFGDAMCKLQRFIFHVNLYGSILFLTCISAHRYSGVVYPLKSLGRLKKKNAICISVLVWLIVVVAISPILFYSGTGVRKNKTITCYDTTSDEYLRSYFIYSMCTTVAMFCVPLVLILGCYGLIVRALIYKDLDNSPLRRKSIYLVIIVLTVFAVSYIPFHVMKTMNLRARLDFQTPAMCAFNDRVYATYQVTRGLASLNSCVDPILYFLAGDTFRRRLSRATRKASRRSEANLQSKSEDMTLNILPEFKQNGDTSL
T3 sequence (Q9H244 whole entry): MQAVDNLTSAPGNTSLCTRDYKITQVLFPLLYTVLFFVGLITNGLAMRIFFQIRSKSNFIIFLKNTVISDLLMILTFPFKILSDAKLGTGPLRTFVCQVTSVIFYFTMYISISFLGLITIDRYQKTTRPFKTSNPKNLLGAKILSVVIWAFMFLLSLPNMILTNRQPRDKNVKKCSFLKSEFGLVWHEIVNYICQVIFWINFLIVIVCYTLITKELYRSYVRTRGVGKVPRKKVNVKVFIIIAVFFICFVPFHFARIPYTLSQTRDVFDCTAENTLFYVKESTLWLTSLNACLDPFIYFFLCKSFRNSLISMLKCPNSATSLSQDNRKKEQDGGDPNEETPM

The IC50 is the concentration at which inhibition is half-maximal. In the case of `CNc1nc(SC)nc2c1ncn2[C@@H]1O[C@H](COP(=O)(S)OP(=O)(O)C(Cl)P(=O)(O)OP(=O)(S)OC[C@H]2O[C@@H](n3cnc4c(NC)nc(SC)nc43)[C@H](O)[C@@H]2O)[C@@H](O)[C@H]1O` (stereo partly drawn), the Activity in data set [1] was determined as 92%. Moreover, the IC50 in data set [2] was determined as 0.36 µM; in data set [6], 0.73 µM. Further, the inhibition result in [3] is “Active”. In addition, the result in data set [4] and in data set [5] was inactive.
On to `CCCSc1nc(N)c2ncn([C@@H]3O[C@H](COP(=O)(S)OP(=O)(O)C(Cl)P(=O)(O)OP(=O)(S)OC[C@H]4O[C@@H](n5cnc6c(N)nc(SCCC)nc65)[C@H](O)[C@@H]4O)[C@@H](O)[C@H]3O)c2n1` (mixture of isomers), for which the Activity in data set [1] is 31%. Moreover, the values for the IC50 in [2] and in data set [6] were 6.3 µM and 1.02 µM, respectively. In [3], the inhibition result is “Active”. The outcome in [4] and in data set [5] was inactive.
Take `Nc1ncnc2c1ncn2[C@@H]1O[C@H](COP(=O)(S)OP(=O)(O)C(Cl)P(=O)(O)OP(=O)(S)OC[C@H]2O[C@@H](n3cnc4c(N)ncnc43)[C@H](O)[C@@H]2O)[C@@H](O)[C@H]1O` (mixture of isomers): the IC50 in data set [2] was 10.2 µM.
For `CSc1nc(N)c2ncn([C@@H]3O[C@H](COP(=O)([S-])OP(=O)([O-])C(Cl)P(=O)([O-])OP(=O)([S-])OC[C@H]4O[C@@H](n5cnc6c(N)nc(SC)nc65)[C@H](O)[C@@H]4O)[C@@H](O)[C@H]3O)c2n1.[Na+].[Na+].[Na+].[Na+]` (single isomer, unassigned; diastereomer 3), the IC50 in [7] stood at 0.064 µM. The Kel was determined as 0.128 h⁻¹ in data set [8] and 0.0217 h⁻¹ in data set [9]. In addition, the t1/2 in data set [10] was 5.4 h; in [11] it was 31.9 h.
On to `CNc1ncnc2c1ncn2[C@H]1C[C@H](OP(=O)(O)O)[C@@H](COP(=O)(O)O)O1`, for which the IC50 in data set [2] came out at 2.25 µM.
With `CNc1ncnc2c1ncn2[C@@H]1O[C@H](COP(=O)(S)OP(=O)(O)C(Cl)P(=O)(O)OP(=O)(S)OC[C@H]2O[C@@H](n3cnc4c(NC)ncnc43)[C@H](O)[C@@H]2O)[C@@H](O)[C@H]1O` (mixture of isomers), in data set [1], the Activity was found to be 0.31%. The IC50 is 1.97 µM in [2] and > 200 µM in data set [6]. Besides, the inhibition result in data set [3] is “Active”. The result in data set [4] and in data set [5] was inactive.
Regarding `CSc1nc(N)c2ncn([C@@H]3O[C@H](COP(=O)([S-])OP(=O)([O-])C(Cl)P(=O)([O-])OP(=O)([S-])OC[C@H]4O[C@@H](n5cnc6c(N)nc(SC)nc65)[C@H](O)[C@@H]4O)[C@@H](O)[C@H]3O)c2n1.[Na+].[Na+].[Na+].[Na+]` (single isomer, unassigned; diastereomer 1), the IC50 in data set [7] is 0.076 µM. Moreover, the Kel is 0.0069 h⁻¹ in data set [8] and 0.00976 h⁻¹ in data set [9]. Also, the t1/2 was found to be 100.5 h in [10] and 71 h in data set [11].
With `Nc1nc(I)nc2c1ncn2[C@@H]1O[C@H](COP(=O)(S)OP(=O)(O)C(Cl)P(=O)(O)OP(=O)(S)OC[C@H]2O[C@@H](n3cnc4c(N)nc(I)nc43)[C@H](O)[C@@H]2O)[C@@H](O)[C@H]1O` (mixture of isomers), in data set [1], the Activity amounted to 0.69%. Further, the IC50 in data set [2] worked out at 2.65 µM; in data set [6], 1.35 µM. Moreover, in data set [3], the inhibition entry is “Active”. The result in data set [4] and in [5] was inactive.
For `CCCCCSc1nc(N)c2ncn([C@@H]3O[C@H](COP(=O)(S)OP(=O)(O)C(Cl)P(=O)(O)OP(=O)(S)OC[C@H]4O[C@@H](n5cnc6c(N)nc(SCCCCC)nc65)[C@H](O)[C@@H]4O)[C@@H](O)[C@H]3O)c2n1` (mixture of isomers), the Activity in [1] was found to be 4.7%. Moreover, the values for the IC50 in [2] and in data set [6] were 4.21 µM and 3.1 µM, respectively. For the same compound, the inhibition result in data set [3] was “Active”. Moreover, the outcome in data set [4] and in data set [5] was inactive.
On to `CSc1nc(N)c2ncn([C@@H]3O[C@H](COP(=O)(O)OP(=O)(O)OP(=O)(O)OP(=O)(O)OC[C@H]4O[C@@H](n5cnc6c(N)nc(SC)nc65)[C@H](O)[C@@H]4O)[C@@H](O)[C@H]3O)c2n1`, for which, in [1], the Activity was 48%. The IC50 in data set [2] is 4.9 µM; in data set [6], 1.4 µM. The inhibition entry in data set [3] was “Active”. The result in [4] and in [5] was inactive.
Regarding `CSc1nc(N)c2ncn([C@@H]3O[C@H](COP(=O)(S)OP(=O)(O)OP(=O)(O)OP(=O)(S)OC[C@H]4O[C@@H](n5cnc6c(N)nc(SC)nc65)[C@H](O)[C@@H]4O)[C@@H](O)[C@H]3O)c2n1` (mixture of isomers), the Activity in data set [1] is 3%. Moreover, the IC50 in data set [2] is 0.16 µM; in [6], 2.4 µM. Also, in data set [3], the inhibition result was “Active”. Also, the outcome in data set [4] and in data set [5] was inactive.
As to `CSc1nc(N)c2ncn([C@@H]3O[C@H](COP(=O)(S)OP(=O)(O)C(Cl)(Cl)P(=O)(O)OP(=O)(S)OC[C@H]4O[C@@H](n5cnc6c(N)nc(SC)nc65)[C@H](O)[C@@H]4O)[C@@H](O)[C@H]3O)c2n1` (mixture of isomers), the Activity in data set [1] amounted to 3.3%. Also, the 50% inhibitory concentration (IC50) is 1.02 µM in data set [2] and 1.12 µM in data set [6]. The inhibition result in [3] is “Active”. For the same compound, the result in [4] and in [5] was inactive.
In the case of `CCCNc1ncnc2c1ncn2[C@@H]1O[C@H](COP(=O)(S)OP(=O)(O)C(Cl)P(=O)(O)OP(=O)(S)OC[C@H]2O[C@@H](n3cnc4c(NCCC)ncnc43)[C@H](O)[C@@H]2O)[C@@H](O)[C@H]1O` (mixture of isomers), in [1], the Activity is -0.01%. Moreover, the IC50 worked out at 8.8 µM in data set [2] and 156 µM in data set [6]. Moreover, the inhibition entry in data set [3] is “Active”. Also, the outcome in data set [4] and in data set [5] was inactive.
With `Nc1nc(SCCC(F)(F)F)nc2c1ncn2[C@@H]1O[C@H](COP(=O)(S)OP(=O)(O)C(Cl)P(=O)(O)OP(=O)(S)OC[C@H]2O[C@@H](n3cnc4c(N)nc(SCCC(F)(F)F)nc43)[C@H](O)[C@@H]2O)[C@@H](O)[C@H]1O` (mixture of isomers), the Activity in data set [1] worked out at 4.7%. Further, the IC50 in data set [2] was determined as 5.2 µM; in [6], 0.21 µM. The inhibition result in data set [3] was “Active”. In addition, the result in [4] and in data set [5] was inactive.
As for `CSc1nc(N)c2ncn([C@@H]3O[C@H](COP(=O)(O)OP(=O)(O)C(Cl)P(=O)(O)OP(=O)(O)OC[C@H]4O[C@@H](n5cnc6c(N)nc(SC)nc65)[C@H](O)[C@@H]4O)[C@@H](O)[C@H]3O)c2n1` (stereo partly drawn), the values for the IC50 in data set [2] and in data set [6] were 29 µM and 0.31 µM, respectively. Besides, the inhibition result in [3] is “Active”. Further, the result in [4] and in [5] was inactive.
For `Nc1nc(Cl)nc2c1ncn2[C@@H]1O[C@H](COP(=O)(S)OP(=O)(O)C(Cl)P(=O)(O)OP(=O)(S)OC[C@H]2O[C@@H](n3cnc4c(N)nc(Cl)nc43)[C@H](O)[C@@H]2O)[C@@H](O)[C@H]1O` (mixture of isomers), the Activity in data set [1] turned out to be 0.07%. Moreover, the IC50 came to 7.37 µM in data set [2] and 9.3 µM in data set [6]. Also, the inhibition entry in [3] is “Active”. The outcome in data set [4] and in data set [5] was inactive.
